Experimental data taken from ChEMBL document CHEMBL4610039, “Design, synthesis and apoptosis-related antiproliferative activities of chelidonine derivatives” (Bioorg Med Chem Lett, 2020).
The source made the active and inactive calls. No cut-off for these calls is given here.

Tests used:
K562 [1] = experiment: Induction of cell cycle arrest in human K562 cells assessed as accumulation at G1 phase at 2.20 uM after 72 hrs by propidium iodide staining based flow cytometry (reference value: 56.13%); assay type: functional
Method in brief: (§1)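 For cell cycle, K562 cells were treated 72 h at 0, 0.55, 1.10 or 2.20 μM, with a solvent control. Cells were stained with PI and G1, S and G2/M fractions determined by flow cytometry.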

K562 [2] = experiment: Induction of mitochondrial membrane potential loss in human K562 cells assessed as cell population with mitochondrial membrane potential collapse at 2.20 uM after 48 hrs by JC1 staining-based flow cytometry analysis (reference value: 7.04%); assay type: functional
PBMC = experiment: Cytotoxicity against human PBMC assessed as reduction in cell growth after 72 hrs by MTT assay; assay type: cell-based
Method in brief: (§2)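 Human HepG2, MCF-7, HCT-116 and K562 tumour cells plus normal L-02 hepatocytes and PBMCs were exposed to compounds for 72 h and growth was read by MTT. 5-Fu served as positive control. IC50 is the concentration inhibiting 50% of cell growth, given as mean ± standard deviation of three independent experiments.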

K562 [3] = experiment: Induction of cell cycle arrest in human K562 cells assessed as accumulation at S phase at 2.20 uM after 72 hrs by propidium iodide staining based flow cytometry (reference value: 35.68%); assay type: functional; method in brief: as §1
MCF7 = experiment: Antiproliferative activity against human MCF7 cells assessed as reduction in cell growth after 72 hrs by MTT assay; assay type: functional, cell-based; details: MCF7, 72 h; method in brief: as §2
K562 [4] = experiment: Induction of apoptosis in human K562 cells assessed as early apoptotic cells at 1.10 uM after 48 hrs by annexin V-FITC/propidium iodide staining based flow cytometry (reference value: 2.23%); assay type: functional
K562 [5] = experiment: Induction of apoptosis in human K562 cells assessed as late apoptotic cells at 1.10 uM after 48 hrs by annexin V-FITC/propidium iodide staining based flow cytometry (reference value: 0.73%); assay type: functional
K562 [6] = experiment: Induction of morphological changes in human K562 cells assessed as chromatin aggregation at 0.55 to 2.20 uM after 48 hrs by Hoechst 33258 staining based fluorescence microscopic analysis; assay type: functional, cell-based
Method in brief: (§3)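 After 48 h exposure at 0, 0.55, 1.10 or 2.20 μM, K562 cells were stained with Hoechst 33258. Nuclear morphology, including chromatin aggregation and nuclear rupture, was examined by fluorescence microscopy.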

K562 [7] = experiment: Induction of mitochondrial membrane potential loss in human K562 cells assessed as cell population with intact mitochondrial membrane potential at 0.55 uM after 48 hrs by JC1 staining-based flow cytometry analysis (reference value: 92.94%); assay type: functional
K562 [8] = experiment: Induction of apoptosis in human K562 cells assessed as early apoptotic cells at 0.55 uM after 48 hrs by annexin V-FITC/propidium iodide staining based flow cytometry (reference value: 2.23%); assay type: functional
K562 [9] = experiment: Induction of apoptosis in human K562 cells assessed as reduction in survivin level after 24 hrs by chemiluminescence based protein array analysis; assay type: functional, cell-based
Method in brief: (§4)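 K562 cells were treated for 24 h, then proteins were extracted and run on a human apoptosis protein array. Chemiluminescent signals were detected with a digital imaging system.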

HCT-116 = experiment: Antiproliferative activity against human HCT116 cells assessed as reduction in cell growth after 72 hrs by MTT assay; assay type: functional, cell-based; details: HCT-116, 72 h; method in brief: as §2
K562 [10] = experiment: Induction of cell cycle arrest in human K562 cells assessed as accumulation at S phase at 1.10 uM after 72 hrs by propidium iodide staining based flow cytometry (reference value: 35.68%); assay type: functional; method in brief: as §1
K562 [11] = experiment: Induction of apoptosis in human K562 cells assessed as necrotic cells at 1.10 uM after 48 hrs by annexin V-FITC/propidium iodide staining based flow cytometry (reference value: 0.78%); assay type: functional
K562 [12] = experiment: Induction of apoptosis in human K562 cells assessed as reduction in clusterin protein expression after 24 hrs by chemiluminescence based protein array analysis; assay type: functional, cell-based; method in brief: as §4
K562 [13] = experiment: Induction of apoptosis in human K562 cells assessed as early apoptotic cells at 2.20 uM after 48 hrs by annexin V-FITC/propidium iodide staining based flow cytometry (reference value: 2.23%); assay type: functional
K562 [14] = experiment: Induction of apoptosis in human K562 cells assessed as reduction in catalase protein expression after 24 hrs by chemiluminescence based protein array analysis; assay type: functional, cell-based; method in brief: as §4
K562 [15] = experiment: Induction of apoptosis in human K562 cells assessed as viable cells at 0.55 uM after 48 hrs by annexin V-FITC/propidium iodide staining based flow cytometry (reference value: 96.26%); assay type: functional; details: K562, 48 h, read-out: Activity
K562 [16] = experiment: Induction of apoptosis in human K562 cells assessed as reduction in bcl-xl protein expression after 24 hrs by chemiluminescence based protein array analysis; assay type: functional, cell-based; method in brief: as §4
K562 [17] = experiment: Induction of cell cycle arrest in human K562 cells assessed as accumulation at S phase after 72 hrs by propidium iodide staining based flow cytometry; assay type: functional; method in brief: as §1
K562 [18] = experiment: Induction of cell cycle arrest in human K562 cells assessed as accumulation at G2/M phase at 2.20 uM after 72 hrs by propidium iodide staining based flow cytometry (reference value: 8.19%); assay type: functional; method in brief: as §1
[19] = Drug metabolism assessed as nitric oxide release after 210 mins; assay type: physicochemical; details: 3.5 h
Method in brief: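 NO released from the NO-donating derivatives was measured over time up to 210 min by Griess assay.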

K562 [20] = experiment: Induction of apoptosis in human K562 cells assessed as late apoptotic cells at 0.55 uM after 48 hrs by annexin V-FITC/propidium iodide staining based flow cytometry (reference value: 0.73%); assay type: functional
K562 [21] = experiment: Induction of mitochondrial membrane potential loss in human K562 cells assessed as cell population with intact mitochondrial membrane potential at 1.10 uM after 48 hrs by JC1 staining-based flow cytometry analysis (reference value: 92.94%); assay type: functional
K562 [22] = experiment: Induction of apoptosis in human K562 cells assessed as necrotic cells at 0.55 uM after 48 hrs by annexin V-FITC/propidium iodide staining based flow cytometry (reference value: 0.78%); assay type: functional
K562 [23] = experiment: Induction of cell cycle arrest in human K562 cells assessed as accumulation at G2/M phase at 0.55 uM after 72 hrs by propidium iodide staining based flow cytometry (reference value: 8.19%); assay type: functional; method in brief: as §1
L02 = experiment: Antiproliferative activity against human L02 cells assessed as reduction in cell growth after 72 hrs by MTT assay; assay type: functional, cell-based; details: L02, 72 h; method in brief: as §2
K562 [24] = experiment: Antiproliferative activity against human K562 cells assessed as reduction in cell growth after 72 hrs by MTT assay; assay type: functional, cell-based; details: K562, 72 h; method in brief: as §2
K562 [25] = experiment: Induction of morphological changes in human K562 cells assessed as nuclear rupture at 0.55 to 2.20 uM after 48 hrs by Hoechst 33258 staining based fluorescence microscopic analysis; assay type: functional, cell-based; method in brief: as §3
K562 [26] = experiment: Induction of cell cycle arrest in human K562 cells assessed as accumulation at G1 phase at 1.10 uM after 72 hrs by propidium iodide staining based flow cytometry (reference value: 56.13%); assay type: functional; method in brief: as §1
K562 [27] = experiment: Induction of cell cycle arrest in human K562 cells assessed as accumulation at S phase at 0.55 uM after 72 hrs by propidium iodide staining based flow cytometry (reference value: 35.68%); assay type: functional; method in brief: as §1
K562 [28] = experiment: Induction of apoptosis in human K562 cells by annexin V-FITC/propidium iodide staining based flow cytometry; assay type: functional, cell-based

With CN1Cc2c(ccc3c2OCO3)[C@H]2[C@@H](OC(=O)CCCC(=O)OCC#CCOc3no[n+]([O-])c3S(=O)(=O)c3ccccc3)Cc3cc4c(cc3[C@H]21)OCO4 the Activity (K562 [1]) was 32.41%, the Activity (K562 [2]) was 51.15% and the IC50 (PBMC) was > 40 µM. For the same molecule, the Activity (K562 [3]) was 59.72%, the IC50 (MCF7) was 6.9 µM and the Activity (K562 [4]) was 16.46%. For the same molecule, the Activity (K562 [5]) was 2.39%, the Activity (K562 [6]) was “Active” and the Activity (K562 [7]) was 80.71%. The Activity (K562 [8]) was 6.49%, the Activity (K562 [9]) was “Active” and the IC50 (HCT-116) was 4.36 µM. The Activity (K562 [10]) was 52.04%, the Activity (K562 [11]) was 0.66% and the Activity (K562 [12]) was “Active”. The Activity (K562 [13]) was 24.84%, the Activity (K562 [14]) was “Active” and the viability at 0.55 µM (K562 [15]) was 88.3%. For the same molecule, the Activity (K562 [16]) was “Active”, the Activity (K562 [17]) was “Dose-dependent effect” and the Activity (K562 [18]) was 7.87%. The Drug metabolism [19] was 30 µM, the Activity (K562 [20]) was 3.47% and the Activity (K562 [21]) was 71.34%. It also gave an Activity (K562 [22]) of 1.69%, an Activity (K562 [23]) of 10.28% and an IC50 (L02) of 6.04 µM. For the same molecule, the IC50 (K562 [24]) was 1.12 µM, the Activity (K562 [25]) was “Active” and the Activity (K562 [26]) was 41.27%. The Activity (K562 [27]) was 41.89% and the Activity (K562 [28]) was “Dose-dependent effect”.
